ADAM17 inh: inhibits human ADAM17; recombinant ADAM17, EDANS/DABCYL FRET peptide cleavage; inhibition, % at 6.95 µM; 0.83% of 370,000 active; AID 720648;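 active means inhibition above the mean of compounds lying between control limits plus 3 SD, set per campaign, cut at about 8.5% in these data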;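 further: 0% = DMSO-only wells as the low control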
Target sequence (P78536 215-824 limits assumed): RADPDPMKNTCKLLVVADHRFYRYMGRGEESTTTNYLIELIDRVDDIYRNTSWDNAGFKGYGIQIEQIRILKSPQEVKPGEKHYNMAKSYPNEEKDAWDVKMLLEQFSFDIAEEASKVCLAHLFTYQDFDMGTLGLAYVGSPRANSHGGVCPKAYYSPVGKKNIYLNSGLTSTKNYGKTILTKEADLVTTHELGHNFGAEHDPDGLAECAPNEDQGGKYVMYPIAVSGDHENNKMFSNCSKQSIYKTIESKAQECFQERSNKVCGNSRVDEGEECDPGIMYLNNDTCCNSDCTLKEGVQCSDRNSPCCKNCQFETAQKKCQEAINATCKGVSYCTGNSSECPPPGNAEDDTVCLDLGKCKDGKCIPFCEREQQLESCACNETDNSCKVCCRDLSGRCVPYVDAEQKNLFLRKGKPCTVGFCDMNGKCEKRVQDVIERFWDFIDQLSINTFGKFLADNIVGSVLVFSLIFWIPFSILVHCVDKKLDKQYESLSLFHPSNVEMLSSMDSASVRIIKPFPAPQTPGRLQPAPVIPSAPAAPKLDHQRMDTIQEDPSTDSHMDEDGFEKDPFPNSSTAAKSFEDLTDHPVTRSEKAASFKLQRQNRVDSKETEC
FAS-TE inh: inhibitors of human fatty acid synthase thioesterase domain | P49327 | recombinant FAS-TE, OMFH fluorogenic substrate, fluorescence endpoint | inhibition, % at 15 µM | 0.67% of 360,000 active | AID 602261;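 active means compounds whose normalised, plate-corrected inhibition of enzyme fluorescence in the single-dose primary screen is 50% or more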;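 further: 0% = DMSO with enzyme and 100% = substrate without enzyme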
ADAM10 inh: ADAM10 inhibition, QFRET primary screen; O14672; inhibition, % at 7 µM; 0.62% of 370,000 active; recombinant ADAM10, EDANS/DABCYL FRET peptide cleavage, 3 h; AID 720582;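 active means inhibition above a per-campaign cutoff equal to the mean of compounds falling between control-based bounds plus 3 SD, cut at about 20% in these data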;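 further: 0% = DMSO wells while the 100% control is not disclosed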
SENP1 inh: inhibitors of human SENP1 SUMO protease catalytic domain. Q9P0U3. recombinant SENP1 catalytic domain, CyPet-SUMO1-YPet FRET cleavage. inhibition, % at 10 µM. 0.21% of 360,000 active. AID 624204;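 active means inhibition at least 30% at 10 µM, raw YFP signal under a set limit, fluorescence ratio 0.5 to 1.5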;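 further: 0% = enzyme with DMSO and 100% = no enzyme wells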
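Material: hSENP1 catalytic domain, recombinant; medium: Tris pH 8 with BME, BSA, NP40 and catalase; compound: single concentration of 10 µM compound, 0.5% DMSO final; technique: FRET read of cyan and yellow fluorescence; timing: 50 min enzyme reaction, room temperature, light-protected; reagent: SFCypet-SUMO1-SFYpet substrate at 25 nM; control set: no-enzyme low, enzyme-DMSO high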
ADAM10 confirm: confirmation of inhibitors of human ADAM10 | shares compounds with ADAM10 inh | ADAM10 QFRET peptide cleavage, EDANS fluorescence | inhibition, % at 6.95 µM | 1% of 2,100 active | AID 743208;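 active means inhibition above about 20% chosen separately for each screening run, limit read from the data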;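 further: 0% = DMSO wells and 100% = marimastat wells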
ADAM17 ctr: inhibits human ADAM17 in ADAM10 exosite counter-screen. shares compounds with ADAM10 inh. 0.5% of 2,100 active. AID 743214. ADAM17 QFRET peptide cleavage, EDANS fluorescence. inhibition, % at 6.95 µM;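 active means mean triplicate inhibition above the solvent-only control wells' mean plus 3 SD, cut at about 12% in these data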;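 further: 0% = DMSO wells and 100% = marimastat wells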
The depositor's hits bear a star; · = no result given. This is a sample that favours compounds with a hit; in the whole collection about 1.9% have one here.

SMILES	ADAM17 inh	FAS-TE inh	ADAM10 inh	SENP1 inh	ADAM10 confirm	ADAM17 ctr
CCc1ccc(S(=O)(=O)Nc2ccc(O)c3c(=O)cc(-c4ccccc4Cl)oc23)cc1	6	36	17	3	·	·
COc1cc(F)ccc1-c1cc(C(=O)NCc2cccc(Cl)c2)[nH]n1	1	16	0	2	·	·
COC(=O)[C@]12C[C@H](CC(=O)NCCCCc3ccccc3)C(=O)N(Cc3ccc4c(c3)OCO4)C1=C[C@H](C(C)C)O[C@@H]2C1CC1	6	·	21*	·	6	3
CCN(C[C@H]1[C@@H](c2ccc(C3=CCCC3)cc2)[C@H](CO)N1Cc1ccccn1)S(=O)(=O)c1ccccc1[N+](=O)[O-]	0	·	-6	·	·	·
COc1cccc(NC(=O)Nc2nc3ncccn3c2-c2ccc(C)cc2)c1	-15	·	-48	·	·	·
COc1ccc(-c2n[nH]c(C)c2-c2ccc(Cl)cc2)c(O)c1	8	13	20*	-2	5	3
CCOC(=O)CC[C@@H]1CC[C@]2(CCCN(Cc3ccc(Cl)cc3)C2)O1	-3	·	-16	·	·	·
O=C(Nc1cccc(F)c1)Nc1cccc(Cl)c1	4	15	23*	0	1	0
COc1ccc(C2(c3ccc(OC)cc3)NC(=O)N(CC(=O)Nc3ccccc3C(F)(F)F)C2=O)cc1	8	10	21*	-1	2	1
CC(C)CNc1cccc2c1S(=O)(=O)N(Cc1cn(Cc3ccc(C(F)(F)F)cc3)nn1)Cc1ccccc1O2	-5	·	-25	·	·	·
COc1ccc(C(c2ccc(OC)cc2)N2CCN(C(=O)c3noc(C)c3[N+](=O)[O-])CC2)cc1	4	·	13	·	·	·
C=CCC[C@H](CCCCC)OC(=O)/C=C/[C@@H](O)[C@H](O)C[C@@H](O)CC=C	7	-3	21*	1	0	0
O=C(NC1=N[C@@]2(C=C3CCCCC3n3c(=O)n(-c4ccccc4)c(=O)n32)[C@H](Cc2ccccc2)N1Cc1ccccc1)c1ccccc1 (some centres not stated)	9.7*	·	20*	·	9	6
Oc1ccccc1-c1cc(-c2cccc(F)c2)n[nH]1	5	11	21*	4	4	1
COc1cccc(NC(=O)C2(C)CCN2C(=O)Cc2ccc(-c3ccccc3)cc2)c1 (configuration not stated)	8	24	25*	0	6	2
COC(=O)c1ccc(CSc2nc3ccccc3c(=O)n2-c2ccc(OC)c(OC)c2)o1	-1	29	8	0	·	·
CN1CCCCC(NC(=O)c2ccc(F)c(F)c2)C1=O (configuration not stated)	-3	·	2	·	·	·
CCOc1ccc(-n2c(SCC(=O)Nc3ccc4cn[nH]c4c3)nnc2-c2ccncc2)cc1	2	·	5	·	·	·
CO[C@H]([C@H](C)/C=C/N(C)C=O)[C@@H](C)C(=O)CC[C@H](C)[C@H](O)[C@H](C)[C@H]1OC(=O)/C=C/C(C)=C/C[C@H](O)C[C@@H]2C=CC[C@@H](C[C@H](OC)[C@@H](C)[C@@H](OC)C[C@@H](OC)[C@@H]1C)O2	2	·	16	·	·	·
CC(=O)Nc1cccc(C(=O)OC(C(=O)c2ccc(C)cc2)c2ccccc2)c1 (configuration not stated)	7	22	25*	4	5	2
CCOc1ccccc1C(=O)Nc1ccc(C(=O)NCC2COc3ccccc3O2)cc1 (configuration not stated)	-3	·	-5	·	·	·
COC(=O)c1ccc(CSc2nc3ccccc3c(=O)n2-c2ccccc2)o1	4	19	20*	3	4	1
CN(C)c1ccc(C(CNS(=O)(=O)c2ccc(F)cc2)c2c[nH]c3ccccc23)cc1 (configuration not stated)	7	18	22*	-1	13	3
Cc1onc(-c2ccccc2Cl)c1C(=O)OCC(=O)N1CCC(C)CC1	-2	6	-2	1	·	·
O=c1[nH]c(C2CCN(S(=O)(=O)c3ccc(F)cc3)CC2)nc2c1nnn2Cc1ccc2c(c1)OCCO2	1	13	23*	1	2	1
SMILES	ADAM17 inh	FAS-TE inh	ADAM10 inh	SENP1 inh	ADAM10 confirm	ADAM17 ctr
Cc1cccc(Nc2nc(N)c([N+](=O)[O-])c(N3CCN(C)CC3)n2)c1	-2	-10	-7	3	·	·
O=C(CSc1nnc(-c2cccs2)o1)c1cccc([N+](=O)[O-])c1	0	·	1	·	·	·
COc1ccc(-c2csc(C(C)(O)c3cccc(F)c3)n2)cc1 (configuration not stated)	3	25	7	0	·	·
CC(Nc1ccc(Cl)cc1)c1cc(Cl)ccc1O (configuration not stated)	8	32	23*	1	3	1
O=C(CSc1ccc(-c2ccccc2)nn1)N1CCN(c2ccccc2)CC1	-1	-10	-1	4	·	·
CCCC(C)NC(=O)CN(Cc1ccco1)S(=O)(=O)c1ccccc1 (configuration not stated)	1	0	-3	-1	·	·
CC(C1=CCCCC1)c1cnn(C)c1 (configuration not stated)	2	·	6	·	·	·
Nc1c(Cl)cc2c(c1Br)Cc1ccccc1-2	0	1	-5	0	·	·
CCOc1ccc2cc(C3CC(c4ccco4)=NN3S(=O)(=O)c3ccccc3)c(Cl)nc2c1 (configuration not stated)	-5	41	-4	-4	·	·
O=C(c1ccc(C#Cc2ccccc2)o1)N1CCN(c2ccccn2)CC1	6	22	22*	-1	4	1
CC(C)C[C@H](NC(=O)c1[nH]cnc1C(=O)N[C@H](C)c1ccccc1)C(=O)OC(C)(C)C	9	9	25*	3	4	2
CCOC(=O)N1CCN(C(=O)C[C@H]2C(=O)N(CCCOC)C3=CCCC[C@@]32C(=O)OCC)CC1	-4	·	-1	·	·	·
C=CCN(C)C(C#Cc1ccccc1)c1ccccc1C(F)(F)F (configuration not stated)	-3	·	0	·	·	·
Cc1cnn(CCC(=O)NNC(=S)Nc2ccc(F)cc2)c1	7	-8	20*	3	1	2
Nc1c(-c2ccccc2)c(CSc2nc3ccccc3[nH]2)nn1-c1ccc(Cl)cc1	4	14	29*	2	5	3
CCc1nc2ccccc2c(C(=O)OCC(=O)Nc2cccc(S(=O)(=O)N3CCOCC3)c2)c1C	5	20	22*	1	3	1
Cc1onc(C(=O)N2CCN(C(c3ccccc3)c3ccccc3)CC2)c1Br	4	·	14	·	·	·
CCn1c(SCC(=O)Nc2nc3ccccc3s2)nnc1-c1ccc(OC)cc1	1	-9	20*	-4	0	1
COc1ccc(-c2cc(-c3ccc(C)cc3)n[nH]2)c(O)c1	6	15	33*	1	2	2
COc1cccc(NC(=S)NNC(=O)c2ccccc2OC(F)F)c1	7	-5	21*	0	1	0
CCc1c(-c2ccccc2)ncn1Cc1cccc(-c2ccccc2)c1	17*	·	25*	3	7	3
CCCOC(=O)c1ccc(Oc2c(-c3ccc(O)cc3O)n[nH]c2C)cc1	6	-137	22*	3	3	2
C[C@H]1[C@@H](c2ccccc2)Oc2c(Cl)cccc2S(=O)(=O)N1C	1	·	-10	·	·	·

Source: PubChem
